High-throughput results deposited in PubChem by several laboratories.
This is a sample that favours compounds with a hit; in the whole collection about 5.4% have one here.
aSyn 5UTR inh = MLPCN primary screen, SNCA 5' untranslated region; alpha-synuclein 5'UTR reporter, inhibitor activity; 300,000 compounds, 0.82% hits; inhibition, % (tested at 7.5 µM); in the data active = inhibition above about 60%;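 also: H4 neuroglioblastoma cells stably carrying SNCA 5'UTR luciferase fusion; 0% = DMSO wells and 100% = positive control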
T cruzi repl = inhibitors of intracellular T. cruzi growth, primary screen, luminescence, NIH3T3 host cells | T. cruzi beta-gal in NIH3T3, 90 h | 300,000 compounds, 1.4% hits | AID 1885, 2009 | inhibition, % (test concentration not listed);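 active = mean inhibition across valid replicates above about 55%, limit read from the data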;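 also: signal also drops with host cell toxicity which is not excluded here; 0% = plate median of DMSO wells and 100% = zero luminescence signal; higher percent means less beta-gal luminescence so fewer parasites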
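System: mouse NIH/3T3 fibroblasts infected with β-gal-expressing T. cruzi Tulahuen C4 / Input: NIH/3T3 cells, 5,000 per well / Buffer or medium: Low-serum DMEM with 2% FBS / Probe or stimulus: 5000 reporter trypomastigotes per well / Schedule: ≥90 h infection period, 3 h prior cell attachment / Measured by: GalScreen luminescence, 60 min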
SKKanGAS inh = S. pyogenes SKKanGAS growth inhibitors in kanamycin, primary screen, streptokinase expression inhibitor project, SKKanGAS strain, BacTiter-Glo luminescence; 6 h; inhibition, % at 7.5 µM; 300,000 compounds, 1.3% hits; AID 1662, 2009;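 active = mean replicate score, as percent of positive control median, at least 50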;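 also: strain carries kanamycin resistance gene driven by streptokinase promoter and grows in 40 µg/ml kanamycin; loss of luminescence reflects streptokinase promoter inhibition or plain growth inhibition; 0% = median of DMSO wells and 100% = positive control at its reference dose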
CSC inhib = cancer stem cell viability inhibitors, primary screen, luminescence. cancer stem cell-like cells viability. inhibition, % at 7.5 µM. 300,000 compounds, 1.1% hits. AID 2717, 2010; in the data active = inhibition above about 75%; tested in HMLE shEcad cells
Mdm2 MdmX PPI = inhibitors of human Mdm2-MdmX association, primary screen, cell-based, luminescence, split luciferase, SaOS-2, uHTS; 330,000 compounds, 3% hits; SaOS-2 split-luciferase Mdm2/MdmX complementation; AID 485346, 2010; Protein Mdm4 (Homo sapiens) + E3 ubiquitin-protein ligase Mdm2 (Homo sapiens), …; inhibition, % at 8 µM;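 active = inhibition of at least 50% at 8 µM in the primary screen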
Mdm2 MdmX conf = Mdm2-MdmX complex disruptors, retested hits, confirmation, luminescence, single concentration. shares compounds with Mdm2 MdmX PPI. Mdm2-MdmX binding, luminescent assay. inhibition, % at 8 µM. 10,000 compounds, 55% hits; in the data active = inhibition above about 40%
FLuc counter = full-length luciferase signal inhibition, confirmation, counter-screen for Mdm2/MdmX interaction inhibitor project, cell-based, single concentration, SaOS-2; shares compounds with Mdm2 MdmX PPI; SaOS-2 full-length luciferase counterscreen, luminescence; inhibition, % at 8 µM; 6,200 compounds, 77% hits; AID 504607, 2011;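 active = mean inhibition at 8 µM reaching about 37%, which flags the compound as non-specific, limit read from the data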;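 also: p53-null SaOS-2 cells with luciferase driven by a doxycycline-inducible promoter; compound on cells about two nights before reading with doxycycline added after day one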
Active calls of the source: *; ? = inconclusive; . = no result given.

SMILES	aSyn 5UTR inh	T cruzi repl	SKKanGAS inh	CSC inhib	Mdm2 MdmX PPI	Mdm2 MdmX conf	FLuc counter
COc1cccc(CN(Cc2ccccc2F)S(=O)(=O)c2ccc(S(=O)(=O)NCc3ccccc3)cc2)c1	39	45	-1	12	52*	34	.
CCN(CC)S(=O)(=O)c1cc(NC(=O)C(C)OC(=O)c2[nH]c(C)c(C(C)=O)c2C)ccc1C (stereo unspecified)	14	22	1	-7	51*	41*	43*
COc1ccc(Cc2[nH]n3c(=O)cc(C(C)C)nc3c2-c2ccccc2)cc1	72*	0	91*	-19	62*	62*	40*
CCC1CCCCN1CCCNC(=O)c1cn(CC)c2ccc(S(=O)(=O)N(C)C3CCCCC3)cc2c1=O (stereo unspecified)	-10	26	-4	14	21	.	.
Cc1ccc2nc(/N=C(\N)NC(=O)NC3CCCCC3)nc(C)c2c1	-149	44	53*	63	65*	46*	57*
COc1ccc(-n2c(=O)c3c4c(sc3n3c(=S)[nH]nc23)CCCC4)cc1	-11	-26	18	-9	8	.	.
O=c1c2cc(NC(=S)NCCN3CCCCCC3)ccc2nc2n1CCCCC2	-26	8	1	13	15	.	.
COc1cc2cc(-c3ccc(OC)c(OC)c3C)nc(N)c2cc1OC	96*	15	0	63	94*	70*	62*
COc1cc(-c2onc3ccc(Br)cc23)cc(OC)c1OC	66*	-54	-12	-17	50*	52*	60*
c1cc2c(cc1C1=NNC(=NC3CC3)SC1)OCCO2	111*	0	5	28	92*	86*	56*
COC(=O)C1=C(C)OC(N)=C(C#N)C1c1ccccc1 (stereo unspecified)	10	-3	-3	-1	3	.	.
CCOC(=O)[C@H]1[C@H]2COc3ccc(Cl)cc3[C@@H]2N2C(=O)c3cc(F)ccc3NC(=O)[C@@]12C	.	.	.	-12	27	.	.
COc1ccccc1C(=O)OCC(=O)Nc1cccc(S(=O)(=O)N2CCCC2)c1	.	.	.	.	5	.	.
Cc1[nH]n(-c2ccccc2)c(=O)c1C(c1ccccc1[N+](=O)[O-])C(C#N)C#N (stereo unspecified)	13	-24	14	-10	-17	.	.
O=C(Nc1ccnn1C1CCN(Cc2ccccc2OC(F)F)CC1)c1cccnc1	-13	6	2	-6	24	.	.
COc1ccc(-c2nsc3c(N4CCCCC4C)ncnc23)cc1 (stereo unspecified)	90*	18	32	46	84*	91*	25
Cc1ccc(-n2c(O)c(/C=N/Nc3ccc(S(=O)(=O)N4CCOCC4)cc3[N+](=O)[O-])c3ccccc3c2=O)c(C)c1	17	5	31	-8	55*	26	.
Cc1noc(C)c1CSc1nc2ccccc2c(=O)n1-c1ccc(F)cc1F	-5	?	23	55	66*	53*	58*
Cc1cccc(NC(=O)N(C)Cc2cccs2)c1	-9	-9	-9	8	-39	.	.
O=S(=O)(c1ccc(Cl)c(NC(=S)N/N=C/c2ccc(O)cc2)c1)N1CCOCC1	26	-11	16	6	1	.	.
O=C(N/N=C/c1ccsc1)c1cc(-c2ccncc2)nc2ccccc12	-11	-1	-1	58	52*	38	66*
O=C(COC(=O)[C@@H]1CCCN1C(=O)c1cccs1)Nc1cccc([N+](=O)[O-])c1	.	.	.	-13	11	.	.
COCCN(C(=O)COC(=O)c1ccc(C=O)cc1)c1c(N)n(Cc2ccccc2)c(=O)[nH]c1=O	0	-12	15	-5	17	.	.
CCOC(=O)c1c(NC(=O)c2cc(-c3ccc(O)cc3)on2)sc(C(C)=O)c1C	26	-2	3	-7	70*	5	.
Cc1ccc(Cn2ccc(NC(=O)c3nn(C)cc3[N+](=O)[O-])n2)cc1	21	?	9	.	59*	63*	68*
